Holding throughout (type): protein-complex assay
The target of assay [1] is T1, MexXY/OprM (Pseudomonas aeruginosa (strain ATCC 15692 / DSM 22644 / CIP 104116 / JCM14847 / LMG 12228 / 1C / PRS 101 / PAO1)) (UniProt Q51487+Q9ZNG9+Q9ZNG8). In words: Inhibition of MexXY/OPRM in Pseudomonas aeruginosa C9 assessed as bacterial growth up to 320 ug/ml incubated for 24 to 48 hrs by broth microdilution method. The gist of the method: (§1)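 Broth microdilution per CLSI, with P. aeruginosa ATCC 27853 as reference strain, in 2-fold dilution series. Plates were incubated at 37°C and read for visible growth at 24 and 48 h. Berberine stock was in 50% DMSO/50% methanol, with final DMSO kept near 1%. Berberine was tested at 10–320 µg/ml, alone or at a fixed level with serial tobramycin.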

The target of assay [2] is T1, MexXY/OprM (Pseudomonas aeruginosa (strain ATCC 15692 / DSM 22644 / CIP 104116 / JCM14847 / LMG 12228 / 1C / PRS 101 / PAO1)). In words: Inhibition of MexXY/OPRM in Pseudomonas aeruginosa K767 assessed as reduction in bacterial resistance to tobramycin by measuring tobramycin MIC at 80 ug/ml incubated for 24 to 48 hrs by broth microdilution method (reference value: 0.25 ug/ml). In a few lines: as §1
(In general: Broth dilution looks for growth in wells or tubes with falling amounts of substance.)

The target is the same in assay [3]. Kind of assay: Inhibition of MexXY/OPRM in Pseudomonas aeruginosa C61 assessed as bacterial growth up to 320 ug/ml incubated for 24 to 48 hrs by broth microdilution method. The gist of the method: (§2)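 Broth microdilution following CLSI guidelines, with P. aeruginosa ATCC 27853 as reference strain. Berberine was tested at 2-fold concentrations from 10 to 320 µg/ml, dissolved in 50% DMSO/50% methanol, with the top concentration set to keep final DMSO close to 1%. Plates were incubated at 37°C and read for visible growth at 24 and 48 h.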

The target is the same in assay [4]. In words: Inhibition of MexXY/OPRM in Pseudomonas aeruginosa AR48 assessed as bacterial growth up to 320 ug/ml incubated for 24 to 48 hrs by broth microdilution method. In a few lines: as §2
For assay [5] the target is unchanged. In words: Inhibition of MexXY/OPRM in Pseudomonas aeruginosa C60 assessed as reduction in bacterial resistance to tobramycin by measuring fold reduction in tobramycin MIC at 80 ug/ml incubated for 24 to 48 hrs by broth microdilution method.
Assay [6] has the same target. Kind of assay: Inhibition of MexXY/OPRM in Pseudomonas aeruginosa C98 assessed as bacterial growth up to 320 ug/ml incubated for 24 to 48 hrs by broth microdilution method. In a few lines: as §1
The target is the same in assay [7]. Kind of assay: Inhibition of MexXY/OPRM in Pseudomonas aeruginosa AR61 assessed as reduction in bacterial resistance to tobramycin by measuring tobramycin MIC at 80 ug/ml incubated for 24 to 48 hrs by broth microdilution method (reference value: 0.125 ug/ml).
For assay [8] the target is unchanged. In words: Inhibition of MexXY/OPRM in Pseudomonas aeruginosa C93 assessed as reduction in bacterial resistance to tobramycin by measuring fold reduction in tobramycin MIC at 80 ug/ml incubated for 24 to 48 hrs by broth microdilution method. The gist of the method:
(§3)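 Tobramycin MIC by CLSI broth microdilution at 37°C, read at 24 and 48 h, with and without a fixed berberine concentration selected from checkerboard assays. Berberine stock was in 50% DMSO/50% methanol, final DMSO about 1%. A 2-fold decrease in tobramycin MIC was scored as synergy.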

Assay [9] shares this target. In words: Inhibition of MexXY/OPRM in Pseudomonas aeruginosa C73 assessed as reduction in bacterial resistance to tobramycin by measuring tobramycin MIC at 80 ug/ml incubated for 24 to 48 hrs by broth microdilution method (reference value: 128 ug/ml).
Assay [10] shares this target. In words: Inhibition of MexXY/OPRM in Pseudomonas aeruginosa C95 assessed as reduction in bacterial resistance to tobramycin by measuring increase in tobramycin-mediated bactericidal activity at 80 ug/ml in presence of 1XMIC to 2XMIC tobramycin measured after 2 hrs by Time-kill curve analysis.
The target is the same in assay [11]. Kind of assay: Inhibition of MexXY/OPRM in Pseudomonas aeruginosa C9 assessed as reduction in bacterial resistance to tobramycin by measuring tobramycin MIC at 80 ug/ml incubated for 24 to 48 hrs by broth microdilution method (reference value: 2 ug/ml). The gist of the method: as §1
For assay [12] the target is unchanged. In words: Inhibition of MexXY/OPRM in Pseudomonas aeruginosa C104 assessed as reduction in bacterial resistance to tobramycin by measuring fold reduction in tobramycin MIC at 80 ug/ml incubated for 24 to 48 hrs by broth microdilution method.
For assay [13] the target is unchanged. In words: Inhibition of MexXY/OPRM in Pseudomonas aeruginosa AR51 assessed as bacterial growth up to 320 ug/ml incubated for 24 to 48 hrs by broth microdilution method. The gist of the method: as §2
Assay [14] has the same target. Kind of assay: Inhibition of MexXY/OPRM in Pseudomonas aeruginosa C95 assessed as reduction in bacterial resistance to tobramycin by measuring fold reduction in tobramycin MIC at 80 ug/ml incubated for 24 to 48 hrs by broth microdilution method. In a few lines: as §3
The target is the same in assay [15]. Kind of assay: Inhibition of MexXY/OPRM in Pseudomonas aeruginosa C52 assessed as reduction in bacterial resistance to tobramycin by measuring tobramycin MIC at 80 ug/ml incubated for 24 to 48 hrs by broth microdilution method (reference value: >128 ug/ml).
For assay [16] the target is unchanged. In words: Inhibition of MexXY/OPRM in Pseudomonas aeruginosa C52 assessed as bacterial growth up to 320 ug/ml incubated for 24 to 48 hrs by broth microdilution method. In a few lines:
as §2

Assay [17] has the same target. Kind of assay: Inhibition of MexXY/OPRM in Pseudomonas aeruginosa AR51 assessed as reduction in bacterial resistance to tobramycin by measuring tobramycin MIC at 80 ug/ml incubated for 24 to 48 hrs by broth microdilution method (reference value: 16 ug/ml).
Assay [18] shares this target. Kind of assay: Inhibition of MexXY/OPRM in Pseudomonas aeruginosa C51 assessed as reduction in bacterial resistance to tobramycin by measuring tobramycin MIC at 80 ug/ml incubated for 24 to 48 hrs by broth microdilution method (reference value: 0.125 ug/ml).
Assay [19] shares this target. In words: Inhibition of MexXY/OPRM in Pseudomonas aeruginosa C60 assessed as bacterial growth up to 320 ug/ml incubated for 24 to 48 hrs by broth microdilution method. The gist of the method: as §2
Assay [20] shares this target. Kind of assay: Inhibition of MexXY/OPRM in Pseudomonas aeruginosa C103 assessed as reduction in bacterial resistance to tobramycin by measuring tobramycin MIC at 80 ug/ml incubated for 24 to 48 hrs by broth microdilution method (reference value: 4 ug/ml).
The target is the same in assay [21]. In words: Inhibition of MexXY/OPRM in Pseudomonas aeruginosa C83 assessed as reduction in bacterial resistance to tobramycin by measuring tobramycin MIC at 80 ug/ml incubated for 24 to 48 hrs by broth microdilution method (reference value: 128 ug/ml).
Assay [22] shares this target. Kind of assay: Inhibition of MexXY/OPRM in Pseudomonas aeruginosa C61 assessed as reduction in bacterial resistance to tobramycin by measuring tobramycin MIC at 80 ug/ml incubated for 24 to 48 hrs by broth microdilution method (reference value: 64 ug/ml).
For assay [23] the target is unchanged. Kind of assay: Inhibition of MexXY/OPRM in Pseudomonas aeruginosa C60 assessed as reduction in bacterial resistance to tobramycin by measuring tobramycin MIC at 80 ug/ml incubated for 24 to 48 hrs by broth microdilution method (reference value: >128 ug/ml).

Molecules are shown by their SMILES. Active and inactive are the calls of the source. No cut-off for these calls is given here.

On to `COc1ccc2cc3[n+](cc2c1OC)CCc1cc2c(cc1-3)OCO2` [BERBERINE], for which the inhibition entry in assay [1], in assay [3], in assay [4], in assay [6], in assay [13] and in assay [16] was “inactive” throughout. Further, the inhibition entry in assay [19] is “inactive”. Moreover, the MIC was 0.125 µg/mL in assay [2]; 0.125 µg/mL in assay [7]; 64 µg/mL in assay [9]; 1 µg/mL in [11]; 128 µg/mL in assay [15]; 8 µg/mL in assay [17]. Besides, the MIC in assay [18] was less than 0.125 µg/mL; in [20] it was 4 µg/mL; in assay [21] it was 32 µg/mL; in assay [22], 16 µg/mL; in assay [23], 64 µg/mL. In addition, the fold change (FC) in assay [5], in [8], in assay [12] and in assay [14] was more than 2 in each case. In [10], the inhibition entry was “Active”.

Source of the values: ChEMBL document CHEMBL4334451, “Natural Alkaloid Berberine Activity against Pseudomonas aeruginosa MexXY-Mediated Aminoglycoside Resistance: In Silico and in Vitro Studies” (J Nat Prod, 2019).
